Activity calls are given as the source filed them. The rule behind the calls is not given here.
Legend:
[1] = tested on: K562; test: Cytotoxicity against human K562 cells after 48 hrs by MTT assay; format: functional; conditions: K562, 48 h, read-out: LC50 (the source's name)
Outline: (§1)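 Values reported as LC50 (μM), with doxorubicin as the positive control; the rest of the method follows the cited literature protocol.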

[2] = tested on: A549; test: Cytotoxicity against human A549 cells after 48 hrs by MTT assay; format: functional; conditions: A549, 48 h; outline: as §1
[3] = tested on: Hepa-1c1c7; test: Induction of quinone reductase in mouse Hepa-1c1c7 cells at 2 uM after 24 hrs by MTT assay relative to control; format: cell-based
[4] = tested on: Bacillus spizizenii; test: Antimicrobial activity against Bacillus subtilis ATCC 6633 after 24 hrs by two-fold broth dilution assay; format: functional; conditions: ATCC 6633, 24 h
[5] = tested on: Hepa-1c1c7; test: Induction of quinone reductase in mouse Hepa-1c1c7 cells at 40 uM after 24 hrs by MTT assay relative to control; format: cell-based
Outline: (§2)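 QR induction measured in murine Hepa 1c1c7 hepatoma cells. Test concentrations ranged 5−40 μM. Blank control was 0.1% DMSO, and β-NF at 2 μM served as the positive control. Induction is expressed as fold over the blank control.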

[6] = tested on: Staphylococcus aureus; test: Antimicrobial activity against Staphylococcus aureus ATCC 6538p after 24 hrs by two-fold broth dilution assay; format: functional
[7] = tested on: Trichophyton rubrum; test: Antimicrobial activity against Trichophyton rubrum IFO 9185 after 48 to 72 hrs by two-fold broth dilution assay; format: functional
[8] = tested on: Candida albicans; test: Antimicrobial activity against Candida albicans ATCC 10231 after 48 to 72 hrs by two-fold broth dilution assay; format: functional
[9] = tested on: Aspergillus fumigatus; test: Antimicrobial activity against Aspergillus fumigatus HIC 6094 after 48 to 72 hrs by two-fold broth dilution assay; format: functional
[10] = tested on: Trichophyton mentagrophytes; test: Antimicrobial activity against Trichophyton mentagrophytes IFO 40996 after 48 to 72 hrs by two-fold broth dilution assay; format: functional
[11] = tested on: Proteus vulgaris; test: Antimicrobial activity against Proteus vulgaris ATCC 3851 after 24 hrs by two-fold broth dilution assay; format: functional; conditions: ATCC 3851, 24 h
[12] = tested on: Micrococcus luteus; test: Antimicrobial activity against Micrococcus luteus IFO 12708 after 24 hrs by two-fold broth dilution assay; format: functional; conditions: IFO 12708, 24 h
[13] = tested on: Salmonella typhimurium; test: Antimicrobial activity against Salmonella typhimurium ATCC 14028 after 24 hrs by two-fold broth dilution assay; format: functional, Salmonella enterica subsp. enterica serovar Typhimurium; conditions: Salmonella enterica, ATCC 14028, 24 h
[14] = tested on: Escherichia coli; test: Antimicrobial activity against Escherichia coli ATCC 35270 after 24 hrs by two-fold broth dilution assay; format: functional; conditions: ATCC 35270, 24 h
[15] = tested on: Hepa-1c1c7; test: Induction of quinone reductase in mouse Hepa-1c1c7 cells after 24 hrs by MTT assay; format: cell-based; outline: as §2
[16] = read-out: LC50 (the source's name)

`COc1cccc2c1C(=O)c1c(O)c3c(c(O)c1C2=O)C[C@@](O)(C(=O)CO)C[C@@H]3O[C@H]1C[C@H](N)[C@H](O)[C@H](C)O1` [DOXORUBICIN] showed a CC50 [1] of 0.99 µM and a CC50 ([2]; read-out: LD50 (the source's name)) of 1.2 µM.
With `O=c1cc(-c2ccccc2)oc2ccc3ccccc3c12` the Activity [3] was “Active”.
`Cc1cc(=O)c2c(o1)O[C@@]1(C)[C@@H](CC[C@H]3C(C)(C)[C@@H](O)CC[C@@]31C)C2` was tested, and the MIC [4] was over 100 µg/mL, the Activity [5] was “inactive” and the MIC [6] was over 100 µg/mL. The MIC [7] was over 100 µg/mL, the MIC [8] was over 100 µg/mL and the MIC [9] was over 100 µg/mL. The MIC [10] was over 100 µg/mL, the CC50 [1] was 28 µM and the CC50 [2, 16] was 15 µM. For the same compound, the MIC [11] was over 100 µg/mL, the MIC [12] was over 100 µg/mL and the MIC [13] was over 100 µg/mL. The MIC [14] was over 100 µg/mL.
`Cc1cc(=O)c2c(o1)O[C@@]1(C)[C@@H](CC[C@H]3C(C)(C)C(=O)CC[C@@]31C)C2` was tested, and the Activity [15] was “Dose-dependent effect”, the MIC [4] was over 100 µg/mL and the Ratio [5] was 1.9. The MIC [6] was over 100 µg/mL, the MIC [7] was over 100 µg/mL and the MIC [8] was over 100 µg/mL. It also gave an MIC [9] of over 100 µg/mL, an MIC [10] of over 100 µg/mL and a CC50 [1] of 50 µM. The CC50 [2, 16] was 17 µM, the MIC [11] was over 100 µg/mL and the MIC [12] was over 100 µg/mL. The MIC [13] was over 100 µg/mL and the MIC [14] was over 100 µg/mL.

From ChEMBL document CHEMBL3108711, “Penicillipyrones A and B, meroterpenoids from a marine-derived Penicillium sp. fungus” (2014)
